Measured values as given in ChEMBL document CHEMBL2057101, “Fluorocyclines. 2. Optimization of the C-9 side-chain for antibacterial activity and oral efficacy” (J Med Chem, 2012).
≈ marks a conversion by molar mass, not a printed value.

Assays:
Staphylococcus aureus [1] = experiment: Antibacterial activity against tetracycline-susceptible Staphylococcus aureus ATCC 13709 Smith isolate SA100; type: functional
In short: (§1)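 Broth microdilution MIC following CLSI methods in cation-adjusted Mueller Hinton broth, prepared fresh and held at 4 °C before testing. Defibrinated horse blood added to the medium where appropriate. Runs accepted when quality control ranges for comparator antibiotics and ATCC QC strains were met.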

Staphylococcus aureus [2] = experiment: Antibacterial activity against tetracycline-resistant Staphylococcus aureus isolate SA161 expressing TetM gene; type: functional; in short: as §1
Staphylococcus aureus [3] = experiment: Antibacterial activity against tetracycline-resistant Staphylococcus aureus isolate SA158 expressing TetK gene; type: functional
Streptococcus pneumoniae [4] = experiment: Antibacterial activity against Streptococcus pneumoniae ATCC 49619 isolate 106; type: functional
In short: (§2)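 MIC by broth microdilution in liquid medium per CLSI, in cation-adjusted Mueller Hinton broth made fresh and held at 4 °C before testing. Horse blood (defibrinated) added to the medium where appropriate. Runs were accepted only when the comparator antibiotics and ATCC QC strains fell within their recommended ranges.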

Streptococcus pneumoniae [5] = experiment: Antibacterial activity against tetracycline-resistant Streptococcus pneumoniae isolate 160 expressing tetM gene; type: functional
Escherichia coli [6] = experiment: Antibacterial activity against Escherichia coli ATCC 25922 isolate 107; type: functional; in short: as §2
Escherichia coli [7] = experiment: Antibacterial activity against Escherichia coli isolate EC155 expressing tetA gene; type: functional; in short: as §2
Klebsiella pneumoniae = experiment: Antibacterial activity against Klebsiella pneumoniae ATCC 13883; type: functional; in short: as §2
Staphylococcus aureus [8] = experiment: Antibacterial activity against Staphylococcus aureus ATCC 13709 infected in CD-1 mouse assessed as increase in survival at 3 mg/kg, iv administered as single dose 1 hr post infection measured after 48 hrs post infection; type: functional
In short: (§3)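 Mouse septicemia screen: S. aureus grown to log phase, diluted in 5% mucin to give 90% mortality within 48 h, inoculum 1.98 × 10⁶ CFU/mouse, 0.5 mL intraperitoneal into female CD-1 mice (18−20 g). Six mice per group. Single 30 mg/kg oral gavage or 3 mg/kg IV dose 1 h post infection. Infection controls received sterile water vehicle. Survival recorded at 48 h.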

Staphylococcus aureus [9] = experiment: Antibacterial activity against Staphylococcus aureus ATCC 13709 infected in CD-1 mouse assessed as increase in survival at 30 mg/kg, po administered as single dose 1 hr post infection measured after 48 hrs post infection; type: functional; in short: as §3
Mus musculus = experiment: (§4) Oral bioavailability in CD1 mouse at 30 mg/kg; type: ADME, organism-based; details: mouse, in vivo, BLD = below limit of detection
[10] = Oral bioavailability in rat; type: ADME, organism-based; details: in vivo
Staphylococcus aureus [11] = experiment: Antibacterial activity against methicillin-resistant Staphylococcus aureus VL-137; type: functional; in short: as §1
Streptococcus pneumoniae [12] = experiment: Antibacterial activity against Streptococcus pneumoniae SPN160; type: functional; in short: as §1
Haemophilus influenzae [13] = experiment: Antibacterial activity against Haemophilus influenzae 551; type: functional; in short: as §2
Streptococcus pyogenes = experiment: Antibacterial activity against Streptococcus pyogenes; type: functional; in short: as §2
Moraxella catarrhalis = experiment: Antibacterial activity against Moraxella catarrhalis; type: functional; in short: as §2
Acinetobacter baumannii = experiment: Antibacterial activity against Acinetobacter baumannii; type: functional; in short: as §2
Staphylococcus aureus [14] = experiment: Antibacterial activity against methicillin-resistant Staphylococcus aureus VL-137 infected in neutropenic Balb/c mouse assessed as reduction in lung CFU at 50 mg/kg, po administered 2 and 12 hrs post infection measured 24 hrs post treatment; type: functional
In short: (§5)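 Female Balb/c mice (18−20 g) made neutropenic with IP cyclophosphamide, 150 and 100 mg/kg on days −4 and −1. Intranasal infection under light anesthesia. Treatment at 2 and 12 h post infection, oral 50 mg/kg/dose or IV 10 mg/kg/dose, six mice per group. At 24 h lungs were homogenized and plated on TSA (37 °C, 5% CO₂, overnight). Read-out is CFU/g lung.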

Staphylococcus aureus [15] = experiment: Antibacterial activity against methicillin-resistant Staphylococcus aureus VL-137 infected in neutropenic Balb/c mouse assessed as reduction in lung CFU at 10 mg/kg, iv administered 2 and 12 hrs post infection measured 24 hrs post treatment; type: functional; in short: as §5
Haemophilus influenzae [16] = experiment: Antibacterial activity against Haemophilus influenzae 551 infected in immunocompetent Sprague-Dawley rat assessed as reduction in lung CFU per gram of tissue at 100 mg/kg, po administered 5, 24 and 48 hrs post infection measured after 72 hrs; type: functional
In short: (§6)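 Male Sprague-Dawley rats (175–200 g), immunocompetent, infected intratracheally with H. influenzae 551 (0.05 mL) under light anesthesia. Dosing at 5, 24 and 48 h post infection: test agent 100 mg/kg/dose orally or 25 mg/kg/dose IV; azithromycin 50 mg/kg/dose orally. Six rats per dose. Lungs removed 72 h after treatment began, homogenized, serially diluted, plated on TSA-II, incubated overnight at 37 °C in 5% CO2; CFU/g lung calculated.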

Haemophilus influenzae [17] = experiment: Antibacterial activity against Haemophilus influenzae 551 infected in immunocompetent Sprague-Dawley rat assessed as reduction in lung CFU per gram of tissue at 25 mg/kg, iv administered 5, 24 and 48 hrs post infection measured after 72 hrs; type: functional; in short: as §6
Streptococcus pneumoniae [18] = experiment: Antibacterial activity against Streptococcus pneumoniae 1629 infected in immunocompetent CD-1 mouse infection model assessed as reduction in lung CFU at 30 mg/kg, po administered 5, 24 and 36 hrs post infection measured 48 hrs post treatment
Haemophilus influenzae [19] = experiment: Antibacterial activity against Haemophilus influenzae 551 infected in immunocompetent Sprague-Dawley rat assessed as reduction in lung CFU per gram of tissue at 50 mg/kg, po administered 5, 24 and 48 hrs post infection measured after 72 hrs; type: functional; in short: as §6
Staphylococcus aureus [20] = experiment: Antibacterial activity against Staphylococcus aureus ATCC 13709 infected in po dosed CD-1 mouse assessed as increase in survival administered as single dose 1 hr post infection measured after 48 hrs post infection; type: functional; details: ATCC 13709, po, read-out: PD50
[21] = as §4; type: ADME, organism-based; details: CD1, mouse, in vivo
[22] = Oral bioavailability in human; type: ADME, organism-based; details: in vivo

## CN(C)c1cc(NC(=O)CNC(C)(C)C)c(O)c2c1C[C@H]1C[C@H]3[C@H](N(C)C)C(O)=C(C(N)=O)C(=O)[C@@]3(O)C(O)=C1C2=O [TIGECYCLINE]
Staphylococcus aureus [1]
  MIC: 0.063 µg/mL (≈ 0.108 µM)
Staphylococcus aureus [2]
  MIC: 0.13 µg/mL (≈ 0.222 µM)
Staphylococcus aureus [3]
  MIC: 0.063 µg/mL (≈ 0.108 µM)
Streptococcus pneumoniae [4]
  MIC: 0.016 µg/mL (≈ 0.0273 µM)
Streptococcus pneumoniae [5]
  MIC: 0.016 µg/mL (≈ 0.0273 µM)
Escherichia coli [6]
  MIC: 0.125 µg/mL (≈ 0.213 µM)
Escherichia coli [7]
  MIC: 0.5 µg/mL (≈ 0.854 µM)
Klebsiella pneumoniae
  MIC: 0.125 µg/mL (≈ 0.213 µM)
Staphylococcus aureus [8]
  survival at 3 mg/kg: 100%
Staphylococcus aureus [9]
  survival at 30 mg/kg: 0%
Mus musculus
  F: BLD

## CN(C)[C@@H]1C(O)=C(C(N)=O)C(=O)[C@@]2(O)C(O)=C3C(=O)c4c(O)c(NC(=O)[C@@H]5CCCN5C)cc(F)c4C[C@H]3C[C@@H]12 [TP-271]
Staphylococcus aureus [1]
  MIC: 0.13 µg/mL (≈ 0.233 µM)
Staphylococcus aureus [2]
  MIC: 0.25 µg/mL (≈ 0.448 µM)
Staphylococcus aureus [3]
  MIC: 0.13 µg/mL (≈ 0.233 µM)
Streptococcus pneumoniae [4]
  MIC: 0.016 µg/mL (≈ 0.0286 µM)
Streptococcus pneumoniae [5]
  MIC: 0.016 µg/mL (≈ 0.0286 µM)
Escherichia coli [6]
  MIC: 0.25 µg/mL (≈ 0.448 µM)
Escherichia coli [7]
  MIC: 8 µg/mL (≈ 14.3 µM)
Klebsiella pneumoniae
  MIC: 2 µg/mL (≈ 3.58 µM)
Staphylococcus aureus [8]
  survival at 3 mg/kg: 100%
Staphylococcus aureus [9]
  survival at 30 mg/kg: 100%
[10]
  bioavailability: 5.7%
Staphylococcus aureus [11]
  MIC50: 0.031 µg/mL (≈ 0.0555 µM)
  MIC90: 0.13 µg/mL (≈ 0.233 µM)
Streptococcus pneumoniae [12]
  MIC: 0.016 µg/mL (≈ 0.0286 µM)
  MIC50: 0.016 µg/mL (≈ 0.0286 µM)
  MIC90: 0.016 µg/mL (≈ 0.0286 µM)
Haemophilus influenzae [13]
  MIC50: 0.25 µg/mL (≈ 0.448 µM)
  MIC90: 0.5 µg/mL (≈ 0.895 µM)
Streptococcus pyogenes
  MIC: 0.016 µg/mL (≈ 0.0286 µM)
  MIC50: 0.016 µg/mL (≈ 0.0286 µM)
  MIC90: 0.016 µg/mL (≈ 0.0286 µM)
Moraxella catarrhalis
  MIC: 0.016 µg/mL (≈ 0.0286 µM)
  MIC50: 0.016 µg/mL (≈ 0.0286 µM)
  MIC90: 0.016 µg/mL (≈ 0.0286 µM)
Acinetobacter baumannii
  MIC50: 0.13 µg/mL (≈ 0.233 µM)
  MIC90: 1 µg/mL (≈ 1.79 µM)
Staphylococcus aureus [14]
  log10CFU/g: 1.99
Staphylococcus aureus [15]
  log10CFU/g: 3.03
Haemophilus influenzae [16]
  log10CFU/g: 1.77
Haemophilus influenzae [17]
  log10CFU/g: 4.87
Streptococcus pneumoniae [18]
  log10CFU/g: 4.75

## CC[C@H]1OC(=O)[C@H](C)[C@@H](O[C@H]2C[C@@](C)(OC)[C@@H](O)[C@H](C)O2)[C@H](C)[C@@H](O[C@@H]2O[C@H](C)C[C@H](N(C)C)[C@H]2O)[C@](C)(O)C[C@@H](C)CN(C)[C@H](C)[C@@H](O)[C@]1(C)O [AZITHROMYCIN]
Haemophilus influenzae [19]
  log10CFU/g: >=6

## CN(C)c1cc(CNCC(C)(C)C)c(O)c2c1C[C@H]1C[C@H]3[C@H](N(C)C)C(O)=C(C(N)=O)C(=O)[C@@]3(O)C(O)=C1C2=O [OMADACYCLINE]
Staphylococcus aureus [1]
  MIC: 0.5 µg/mL (≈ 0.898 µM)
Staphylococcus aureus [2]
  MIC: 2 µg/mL (≈ 3.59 µM)
Staphylococcus aureus [3]
  MIC: 0.25 µg/mL (≈ 0.449 µM)
Streptococcus pneumoniae [4]
  MIC: 0.031 µg/mL (≈ 0.0557 µM)
Streptococcus pneumoniae [5]
  MIC: 0.125 µg/mL (≈ 0.225 µM)
Escherichia coli [6]
  MIC: 2 µg/mL (≈ 3.59 µM)
Escherichia coli [7]
  MIC: 16 µg/mL (≈ 28.7 µM)
Klebsiella pneumoniae
  MIC: 2 µg/mL (≈ 3.59 µM)
Staphylococcus aureus [8]
  survival at 3 mg/kg: 100%
Staphylococcus aureus [9]
  survival at 30 mg/kg: 33%
Staphylococcus aureus [20]
  ED50: 30.3 mg/kg
[21]
  bioavailability: 1.5%
[10]
  bioavailability: 0.7%
[22]
  bioavailability: 33%
